Data on four molecules can be found in ChEMBL document CHEMBL4177559, “Design, Synthesis, and Evaluation of a Series of Novel Benzocyclobutene Derivatives as General Anesthetics” (J Med Chem, 2017).

Data set [1] has as its system Mus musculus. The data set can be described thus: Anesthetic activity in iv dosed ICR mouse assessed as onset time for loss of righting reflex administered as single bolus dose. Type of data set: functional. Summed up: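 ICR mice (fasted, 18−22 g, 10 per dose group, 7−9 groups) got one tail-vein iv bolus (~10 s) in 5% DMSO/5−10% Solutol HS-15/85−90% saline. Onset was the time from dosing to loss of righting reflex.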

In data set [2] the test system is Mus musculus. Nature of the data set: Anesthetic activity in iv dosed ICR mouse assessed as anesthetic duration time by measuring loss of righting reflex administered as single bolus dose. Type of data set: functional. In a few lines:
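Fasted ICR mice (18−22 g, 10 per group) received a single ~10 s lateral tail-vein bolus in 5% DMSO/5−10% Solutol HS-15/saline. Duration was the time from dosing to recovery of righting reflex, recorded at the dose giving 100% loss of righting reflex.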

A short description of data set [3]: Therapeutic index, ratio of LD50 for toxicity in ICR mouse to ED50 for anesthetic effect in ICR mouse. Type of data set: organism-based. The following applies: in vivo, read-out: Ratio LD50/ED50. Summed up: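 Fasted ICR mice (18−22 g, male and female), 7−9 dose groups of 10, given a single ~10 s iv bolus into the lateral tail vein in 5% DMSO, 5−10% Solutol HS-15, 85−90% saline. Loss of righting reflex scored; ED50 and LD50 derived by nonlinear fitting; TI = LD50/ED50.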

The next data set concerns Rattus norvegicus. The data set can be described thus: Cmax in Sprague-Dawley rat at 1 mg/kg, iv administered as single dose. Format: ADME, organism-based. Details: dose 1 mg/kg, route intravenous. Conditions: in vivo.
The nature of data set [4]: AUC in Sprague-Dawley rat at 1 mg/kg, iv administered as single dose. The following applies: in vivo. Format: ADME, organism-based.
Data set [5] concerns Mus musculus. Nature of the data set: Anesthetic activity in iv dosed ICR mouse assessed as dose required to produce anesthesia administered as single bolus dose. Format: functional. In a few lines:
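Fasted ICR mice (18−22 g, male and female) were randomised into 7−9 dose groups of 10 each. Each received one intravenous bolus over about 10 s in the lateral tail vein. Vehicle was 5% DMSO, 5−10% Solutol HS-15 and 85−90% saline. The endpoint was loss of righting reflex, and ED50 was derived by nonlinear fitting of dose–response.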

Data set [6] can be described thus: Clearance in Sprague-Dawley rat at 1 mg/kg, iv administered as single dose. Type of data set: ADME, organism-based. The following applies: in vivo.

As for `CC(C)c1cccc(C(C)C)c1O` [PROPOFOL], the values for the Time with Mus musculus [1] and in the data set on Mus musculus [2] were under 10 s and 303.2 s, respectively. For the same molecule, in data set [3], the selectivity ratio is 2.7. The molecule further came in with a Cmax in the data set on Rattus norvegicus of 384 ng/mL. The AUC in data set [4] came to 77 ng·h/mL.
In the case of `CC(C)c1ccc2c(c1O)C(C)(N=[N+]=[N-])C2` (racemic), the Time with Mus musculus [1] was under 10 s; in the data set on Mus musculus [2], 381.7 s. The ED50 in the data set on Mus musculus [5] came to 9.4 mg/kg. Besides, the selectivity ratio in data set [3] amounted to 5.9.
On to `CC(C)c1ccc2c(c1O)[C@@H](C)C2`, for which, in data set [6], the clearance is 67 mL/min/kg.
On the same count and under the same terms, next, `CC(C)c1ccc2c(c1O)[C@H](C)C2`: 77 mL/min/kg.
